Source: ChEMBL document CHEMBL1287666, “Synthesis and in vitro antifungal activities of new 3-substituted benzopyrone derivatives” (2010)
≈ marks a conversion by molar mass, not a printed value.

Assays:
Type in all cases: functional
[1] = test system: Candida parapsilosis; assay: Antifungal activity against Candida parapsilosis clinical isolate by serial dilution method; conditions: Lodderomyces parapsilosis
Summary of the method: (§1)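 Broth serial dilution in 96-well microplates against a panel of five human pathogenic fungi. Activity is reported as the minimal inhibitory concentration (MIC), and fluconazole served as the positive control.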

[2] = test system: Candida albicans; assay: Antifungal activity against Candida albicans by serial dilution method; summary of the method: as §1
[3] = test system: Cryptococcus neoformans; assay: Antifungal activity against Cryptococcus neoformans by serial dilution method; summary of the method: as §1
[4] = test system: Trichophyton rubrum; assay: Antifungal activity against Trichophyton rubrum clinical isolate by serial dilution method; summary of the method: as §1
[5] = test system: Nannizzia gypsea; assay: Antifungal activity against Microsporum gypseum clinical isolate by serial dilution method; summary of the method: as §1
[6] = test system: Trichophyton rubrum; assay: Antifungal activity against Trichophyton rubrum

SMILES | MIC [1] [µg/mL] | MIC [2] [µg/mL] | MIC [3] [µg/mL] | MIC [4] [µg/mL] | MIC [5] [µg/mL] | MIC80 [6] [µg/mL]
CCCC(=O)OCC#Cc1coc2cc(OC)ccc2c1=O | 50 (≈ 166 µM) | 12.5 (≈ 41.6 µM) | 50 (≈ 166 µM) | 12.5 (≈ 41.6 µM) | 25 (≈ 83.2 µM) | –
COc1ccc2c(=O)c(C#CCOC(=O)Cc3ccccc3)coc2c1 | > 100 | > 100 | > 100 | > 100 | > 100 | –
COc1ccc2c(=O)c(C#CCOC(=O)Cc3ccc(Cl)cc3)coc2c1 | > 100 | > 100 | > 100 | > 100 | > 100 | –
COc1ccc2c(=O)c(C#CCOC(=O)C3C(C)(C)C3(C)C)coc2c1 | > 100 | > 100 | > 100 | > 100 | 12.5 (≈ 35.3 µM) | –
COc1ccc2c(=O)c(C#CCOC(=O)CCCCC(C)C)coc2c1 | 25 (≈ 70.1 µM) | > 100 | 50 (≈ 140 µM) | 12.5 (≈ 35.1 µM) | 12.5 (≈ 35.1 µM) | –
CCCCCCC(=O)OCC#Cc1coc2cc(OC)ccc2c1=O | > 100 | > 100 | > 100 | > 100 | > 100 | –
CCC(=O)OCC#Cc1coc2cc(OC)ccc2c1=O | 25 (≈ 87.3 µM) | 25 (≈ 87.3 µM) | 25 (≈ 87.3 µM) | 6.25 (≈ 21.8 µM) | 12.5 (≈ 43.7 µM) | –
COc1ccc2c(=O)c(C#CCOC(=O)c3ccc([N+](=O)[O-])cc3)coc2c1 | > 100 | > 100 | > 100 | > 100 | > 100 | –
CCCCCC(=O)OCC#Cc1coc2cc(OC)ccc2c1=O | 50 (≈ 152 µM) | > 100 | > 100 | 25 (≈ 76.1 µM) | 12.5 (≈ 38.1 µM) | –
COc1ccc2c(=O)c(C#CCOC(=O)C(C)C)coc2c1 | 12.5 (≈ 41.6 µM) | 50 (≈ 166 µM) | 50 (≈ 166 µM) | 3.12 (≈ 10.4 µM) | 25 (≈ 83.2 µM) | –
OC(Cn1cncn1)(Cn1cncn1)c1ccc(F)cc1F [FLUCONAZOLE] | 32 (≈ 104 µM) | 0.25 (≈ 0.816 µM) | 1 (≈ 3.27 µM) | 0.25 (≈ 0.816 µM) | 0.5 (≈ 1.63 µM) | –
CCCCC(=O)OCC#Cc1coc2cc(OC)ccc2c1=O | 25 (≈ 79.5 µM) | 25 (≈ 79.5 µM) | 25 (≈ 79.5 µM) | 1.5 (≈ 4.77 µM) | 25 (≈ 79.5 µM) | 1.5 (≈ 4.77 µM)
COc1ccc2c(=O)c(C#CCOC(C)=O)coc2c1 | > 100 | > 100 | > 100 | > 100 | 25 (≈ 91.8 µM) | –
COc1ccc2c(=O)c(C#CCOC(=O)C3CCCCC3)coc2c1 | > 100 | > 100 | > 100 | > 100 | > 100 | –
COc1ccc2c(=O)c(C#CCOC(=O)c3ccccc3)coc2c1 | > 100 | > 100 | > 100 | > 100 | > 100 | –
COc1ccc2c(=O)c(C#CCOC(=O)c3cc([N+](=O)[O-])cc([N+](=O)[O-])c3)coc2c1 | > 100 | > 100 | > 100 | 50 (≈ 118 µM) | 50 (≈ 118 µM) | –
COc1ccc2c(=O)c(C#CCOC(=O)Cc3ccccc3Cl)coc2c1 | > 100 | > 100 | > 100 | 50 (≈ 131 µM) | 50 (≈ 131 µM) | –
COc1ccc2c(=O)c(C#CCOC(=O)CC(C)C)coc2c1 | 50 (≈ 159 µM) | > 100 | 50 (≈ 159 µM) | 6.25 (≈ 19.9 µM) | 25 (≈ 79.5 µM) | –
COc1ccc2c(=O)c(C#CCO)coc2c1 | > 100 | > 100 | > 100 | > 100 | > 100 | –
CCCCCCCC(=O)OCC#Cc1coc2cc(OC)ccc2c1=O | > 100 | > 100 | > 100 | > 100 | > 100 | –
